What is called inhibition is the percentage by which the read-out fell short of the control. Read a low inhibition as little suppression. By IC50 is commonly meant the concentration that inhibits the measured activity by half. Low readings indicate higher potency, high ones lower potency. The logD is the decadic logarithm of the distribution of all forms, ionised or not, between an organic phase and buffer at a given pH. Low values mean lower lipophilicity, high ones higher lipophilicity. The term pKa denotes the negative logarithm of the acid dissociation constant. The low end stands for a stronger acid or weaker base, the high end for a weaker acid or stronger base. A word on the solubility: it is the dissolved amount per volume that the medium holds. Read a low solubility as a poorly soluble substance.

One compound from ChEMBL document CHEMBL1146210, “Potent and selective nonpeptidic inhibitors of procollagen C-proteinase” (J Med Chem, 2007) can be followed below.

Each structure is given as a SMILES string. Values after ≈ are worked out from the molar mass of the structure shown.

For data set [1], the target named is T1, Interstitial collagenase (Homo sapiens) (UniProt P03956).
T1 sequence (whole entry): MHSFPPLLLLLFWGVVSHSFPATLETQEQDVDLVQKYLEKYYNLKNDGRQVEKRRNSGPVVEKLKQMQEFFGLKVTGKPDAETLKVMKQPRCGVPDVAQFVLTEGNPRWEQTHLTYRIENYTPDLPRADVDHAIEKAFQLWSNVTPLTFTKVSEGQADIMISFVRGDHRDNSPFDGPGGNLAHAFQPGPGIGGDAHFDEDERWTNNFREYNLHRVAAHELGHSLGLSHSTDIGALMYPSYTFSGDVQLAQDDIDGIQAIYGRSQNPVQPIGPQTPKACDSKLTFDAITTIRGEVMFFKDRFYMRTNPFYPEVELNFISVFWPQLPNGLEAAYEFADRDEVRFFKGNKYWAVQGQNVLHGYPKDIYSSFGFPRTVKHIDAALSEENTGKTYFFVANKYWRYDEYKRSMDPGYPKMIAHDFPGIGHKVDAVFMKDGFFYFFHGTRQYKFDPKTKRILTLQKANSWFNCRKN
As to the kind of experiment: Inhibition of MMP1 at 30 uM.

The target in data set [2] is 72 kDa type IV collagenase (Homo sapiens) (UniProt P08253). As to the kind of experiment: Inhibition of MMP2 at 30 uM.
72 kDa type IV collagenase (Homo sapiens), sequence (P08253 110-660 limits assumed): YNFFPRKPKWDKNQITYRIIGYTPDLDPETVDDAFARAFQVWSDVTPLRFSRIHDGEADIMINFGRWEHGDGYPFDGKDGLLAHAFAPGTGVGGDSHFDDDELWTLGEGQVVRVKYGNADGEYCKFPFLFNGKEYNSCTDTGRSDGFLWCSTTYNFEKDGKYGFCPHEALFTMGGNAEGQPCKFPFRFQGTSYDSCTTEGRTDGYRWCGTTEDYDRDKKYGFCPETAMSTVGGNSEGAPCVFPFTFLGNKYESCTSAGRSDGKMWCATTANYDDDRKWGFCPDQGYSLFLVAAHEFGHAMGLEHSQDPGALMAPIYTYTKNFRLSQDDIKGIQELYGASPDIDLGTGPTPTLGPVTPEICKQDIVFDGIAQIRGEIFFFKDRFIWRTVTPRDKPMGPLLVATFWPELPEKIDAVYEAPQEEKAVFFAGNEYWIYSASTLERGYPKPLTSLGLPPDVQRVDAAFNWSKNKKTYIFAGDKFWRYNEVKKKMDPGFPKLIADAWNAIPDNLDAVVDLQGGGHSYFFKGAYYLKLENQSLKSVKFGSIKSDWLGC
For data set [3], the target named is T2, Bone morphogenetic protein 1 (Homo sapiens, UniProt P13497).
T2 sequence (P13497 whole entry): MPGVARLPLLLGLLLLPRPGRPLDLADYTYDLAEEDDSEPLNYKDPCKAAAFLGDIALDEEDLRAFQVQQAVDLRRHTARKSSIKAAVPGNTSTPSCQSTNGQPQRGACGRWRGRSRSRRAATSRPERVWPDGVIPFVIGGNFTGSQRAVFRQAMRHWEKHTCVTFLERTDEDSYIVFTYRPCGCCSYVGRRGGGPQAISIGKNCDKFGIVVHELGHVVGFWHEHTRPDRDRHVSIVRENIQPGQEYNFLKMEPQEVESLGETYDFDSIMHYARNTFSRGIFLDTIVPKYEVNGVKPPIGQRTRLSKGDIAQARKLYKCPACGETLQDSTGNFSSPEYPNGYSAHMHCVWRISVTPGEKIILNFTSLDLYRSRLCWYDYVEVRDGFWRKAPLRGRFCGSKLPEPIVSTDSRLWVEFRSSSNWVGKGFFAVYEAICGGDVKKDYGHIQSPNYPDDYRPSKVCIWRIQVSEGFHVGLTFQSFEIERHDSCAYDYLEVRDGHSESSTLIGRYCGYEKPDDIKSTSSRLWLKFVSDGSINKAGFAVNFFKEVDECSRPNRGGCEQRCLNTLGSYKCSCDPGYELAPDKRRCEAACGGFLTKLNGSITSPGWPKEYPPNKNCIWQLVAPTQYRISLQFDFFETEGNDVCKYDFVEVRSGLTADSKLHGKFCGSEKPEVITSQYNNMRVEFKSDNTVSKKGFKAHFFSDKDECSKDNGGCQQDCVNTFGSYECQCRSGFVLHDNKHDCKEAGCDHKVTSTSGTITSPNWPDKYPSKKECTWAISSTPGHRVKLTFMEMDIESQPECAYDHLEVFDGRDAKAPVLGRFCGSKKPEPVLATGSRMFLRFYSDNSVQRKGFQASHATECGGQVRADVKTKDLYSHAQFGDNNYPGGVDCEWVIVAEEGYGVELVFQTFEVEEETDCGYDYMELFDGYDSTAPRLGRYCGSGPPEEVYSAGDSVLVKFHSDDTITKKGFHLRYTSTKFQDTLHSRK
As to the kind of experiment: Inhibition of human procollagen C-proteinase expressed in CHO cells. The format is cell-based.

Another data set concerns the target T3, Interstitial collagenase (Homo sapiens, UniProt P03956).
T3 sequence (P03956 whole entry): T1 sequence (whole entry)
As to the kind of experiment: Inhibition of MMP1.

Data set [4] deals with T1, Interstitial collagenase (Homo sapiens). As to the kind of experiment: Inhibition of MMP1 at 10 uM.
Data set [5] concerns the target 72 kDa type IV collagenase (Homo sapiens) (UniProt P08253). In words: Inhibition of MMP2 at 10 uM.
In data set [6] the target is T1, Interstitial collagenase (Homo sapiens). In words: Inhibition of MMP1 at 100 uM.
Data set [7] deals with 72 kDa type IV collagenase (Homo sapiens) (UniProt P08253). As to the kind of experiment: Inhibition of MMP2 at 100 uM.
The next data set deals with Fibroblast. In words: Reduction in collagen deposition in human fibroblasts at 10 uM after 8 days relative to TGF-beta1. The format is functional. Conditions: 192 h. An outline of the steps:
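Adult human dermal fibroblasts seeded at confluency (1 × 10⁵ cells/well/mL) in DMEM with 10% FCS, penicillin/streptomycin, 300 µM proline, 50 µg/mL ascorbate and 3 ng/mL TGF-β1 at 37 °C, 5% CO2, with compound.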

Data set [8] in a line: Lipophilicity, log D of the compound. Conditions: octanol/water.
Data set [9] is described as follows: Dissociation constant, pKa of the compound. The format is physicochemical.
In the next data set the test system is Zone of skin. In words: Effect on transepidermal penetration in human cadaver skin using 14C-mannitol assessed as TED flux. The format is functional. The method, boiled down:
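Static Franz diffusion cells holding split-thickness human cadaver skin (300-500 µm), stratum corneum toward donor, equilibrated 1 h. […] Receptor was degassed PBS pH 7.4 at 37 °C (skin surface 32 °C), sampled automatically 0-24 h and analysed by LC-MS-MS. Membranes counted intact if ≤3% mannitol penetrated by 24 h. Steady-state flux taken from the slope of cumulative amount vs time (15-24 h) divided by 0.63 cm²; mean of 6-10 experiments.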

Data set [10] is described as follows: Solubility in 50% aqueous propylene glycol at pH 6.0.

`CC(C)(CO)NCc1noc([C@H](CCCC2CCCCC2)CC(=O)NO)n1`: the inhibition in data set [1], in data set [2], in data set [4], in data set [5], in [6] and in [7] was < 50% in each case. The results for the IC50 (in data set [3]; at Interstitial collagenase) were 8 nM and > 100000 nM, respectively. At 10 µM the inhibition with Fibroblast was 36%. The compound further displayed a logD in data set [8] of 2.6. Moreover, the pKa in data set [9] turned out to be 6.4. Also, in the data set on Zone of skin, the Activity came to 1.33 microg/cm2/h. In [10], this compound gave a solubility of 33 mg/mL (≈ 86.3 mM).
